ChEMBL document CHEMBL1157589, “Antifungal 3,5-disubstituted furanones: From 5-acyloxymethyl to 5-alkylidene derivatives” (Bioorg Med Chem, 2010)
pIC50: −log10 of the molar value. ≈ marks a conversion by molar mass, not a printed value.

How the values were obtained:
Trichosporon beigelii [1] = assay: Antifungal activity against Trichosporon beigelii 1188 after 48 hrs by microdilution method; assay type: functional; conditions: Trichosporon beigelii, 1188, 48 h
Procedure, shortened: (§1)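 Yeasts held on Sabouraud dextrose agar. MIC by NCCLS M27-A broth microdilution in RPMI 1640 with L-glutamine, buffered with 0.165 M MOPS to pH 7.0. Compounds in DMSO (≤2% final), twofold dilutions 500–0.48. Final inoculum 5 × 10³ ± 0.2 cfu mL⁻¹. Incubated at 35 °C; absorbance at 540 nm read at 24 and 48 h. MIC is 80% growth inhibition versus control; run twice in duplicate.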

Pichia kudriavzevii [2] = assay: Antifungal activity against Candida krusei ATCC 6258 after 24 hrs by microdilution method; assay type: functional; conditions: ATCC 6258, 24 h; procedure, shortened: as §1
[3] = test system: Trichophyton mentagrophytes; assay: Antifungal activity against Trichophyton mentagrophytes 445 after 72 hrs by microdilution method; assay type: functional; conditions: Trichophyton mentagrophytes, 445, 72 h
Procedure, shortened: (§2)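 Dermatophyte held on Sabouraud dextrose agar. M27-A microdilution in MOPS-buffered (0.165 M, pH 7.0) RPMI 1640 with L-glutamine. DMSO ≤2% final; twofold dilutions 500–0.48. Inoculum 5 × 10³ ± 0.2 cfu mL⁻¹ final. Incubated at 35 °C; MIC read visually at 72 and 120 h as 80% inhibition of control growth; determined twice in duplicate.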

Candida albicans [4] = assay: Antifungal activity against Candida albicans ATCC 44859 after 24 hrs by microdilution method; assay type: functional; conditions: ATCC 44859, 24 h; procedure, shortened: as §1
HeLa S3 = assay: Cytostatic activity against human HeLaS3 cells after 48 hrs by XTT assay; conditions: for IC50: hela s3
Aspergillus fumigatus [5] = assay: Antifungal activity against Aspergillus fumigatus 231 after 24 hrs by microdilution method; assay type: functional; conditions: Aspergillus fumigatus, 231, 24 h
Procedure, shortened: (§3)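 Filamentous strains held on Sabouraud dextrose agar. NCCLS M27-A broth microdilution in RPMI 1640 with L-glutamine and 0.165 M MOPS, pH 7.0. DMSO diluent ≤2% final; twofold dilutions 500–0.48. Inoculum 5 × 10³ ± 0.2 cfu mL⁻¹ final.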

Aspergillus fumigatus [6] = assay: Antifungal activity against Aspergillus fumigatus 231 after 48 hrs by microdilution method; assay type: functional; conditions: Aspergillus fumigatus, 231, 48 h; procedure, shortened: as §3
Candida albicans [7] = assay: Antifungal activity against Candida albicans ATCC 90028 after 24 hrs by microdilution method; assay type: functional; conditions: ATCC 90028, 24 h; procedure, shortened: as §1
[8] = test system: Trichophyton mentagrophytes; assay: Antifungal activity against Trichophyton mentagrophytes 445 after 120 hrs by microdilution method; assay type: functional; conditions: Trichophyton mentagrophytes, 445, 120 h; procedure, shortened: as §2
Trichosporon beigelii [9] = assay: Antifungal activity against Trichosporon beigelii 1188 after 24 hrs by microdilution method; assay type: functional; conditions: Trichosporon beigelii, 1188, 24 h; procedure, shortened: as §1
Candida tropicalis [10] = assay: Antifungal activity against Candida tropicalis 156 after 48 hrs by microdilution method; assay type: functional; conditions: Candida tropicalis, 156, 48 h; procedure, shortened: as §1
Clavispora lusitaniae [11] = assay: Antifungal activity against Candida lusitaniae 2446/I after 48 hrs by microdilution method; assay type: functional; procedure, shortened: as §1
Pichia kudriavzevii [12] = assay: Antifungal activity against Candida krusei E28 after 24 hrs by microdilution method; assay type: functional; conditions: E28, 24 h; procedure, shortened: as §1
Clavispora lusitaniae [13] = assay: Antifungal activity against Candida lusitaniae 2446/I after 24 hrs by microdilution method; assay type: functional; procedure, shortened: as §1
Nakaseomyces glabratus [14] = assay: Antifungal activity against Candida glabrata 20/I after 48 hrs by microdilution method; assay type: functional; procedure, shortened: as §1
Lichtheimia corymbifera [15] = assay: Antifungal activity against Absidia corymbifera 272 after 48 hrs by microdilution method; assay type: functional; conditions: Lichtheimia corymbifera, 272, 48 h; procedure, shortened: as §3
Candida parapsilosis [16] = assay: Antifungal activity against Candida parapsilosis ATCC 22019 after 24 hrs by microdilution method; assay type: functional; conditions: Lodderomyces parapsilosis, ATCC 22019, 24 h; procedure, shortened: as §1
Lichtheimia corymbifera [17] = assay: Antifungal activity against Absidia corymbifera 272 after 24 hrs by microdilution method; assay type: functional; conditions: Lichtheimia corymbifera, 272, 24 h; procedure, shortened: as §3
Candida tropicalis [18] = assay: Antifungal activity against Candida tropicalis 156 after 24 hrs by microdilution method; assay type: functional; conditions: Candida tropicalis, 156, 24 h; procedure, shortened: as §1
Nakaseomyces glabratus [19] = assay: Antifungal activity against Candida glabrata 20/I after 24 hrs by microdilution method; assay type: functional; procedure, shortened: as §1
CCRF-CEM = assay: Cytostatic activity against human CCRF-CEM cells after 72 hrs by XTT assay; assay type: functional, cell-based; conditions: for IC50: ccrf-cem
Procedure, shortened: (§4)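 Leukemia cells (L1210 ATCC CCL 219, CCRF-CEM ATCC CCL 119, HL-60 ATCC CCL 240) grown in 24-well plates in RPMI 1640 with fetal calf serum. Growth assessed 72 h after drug addition. Viability measured by XTT spectrophotometric assay; potency given as IC50.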

Candida albicans [20] = assay: Antifungal activity against Candida albicans ATCC 44859 after 48 hrs by microdilution method; assay type: functional; conditions: ATCC 44859, 48 h; procedure, shortened: as §1
Candida parapsilosis [21] = assay: Antifungal activity against Candida parapsilosis ATCC 22019 after 48 hrs by microdilution method; assay type: functional; conditions: Lodderomyces parapsilosis, ATCC 22019, 48 h; procedure, shortened: as §1
HL-60 = assay: Cytostatic activity against human HL60 cells after 72 hrs by XTT assay; assay type: functional, cell-based; conditions: hl-60; procedure, shortened: as §4
Pichia kudriavzevii [22] = assay: Antifungal activity against Candida krusei E28 after 48 hrs by microdilution method; assay type: functional; conditions: E28, 48 h; procedure, shortened: as §1
L1210 = assay: Cytostatic activity against mouse L1210 cells after 72 hrs by XTT assay; assay type: functional, cell-based; conditions: l1210; procedure, shortened: as §4
Candida albicans [23] = assay: Antifungal activity against Candida albicans ATCC 90028 after 48 hrs by microdilution method; assay type: functional; conditions: ATCC 90028, 48 h; procedure, shortened: as §1
Pichia kudriavzevii [24] = assay: Antifungal activity against Candida krusei ATCC 6258 after 48 hrs by microdilution method; assay type: functional; conditions: ATCC 6258, 48 h; procedure, shortened: as §1

Structure (SMILES) | MIC80 (Trichosporon beigelii [1]) [µM] | MIC80 (Pichia kudriavzevii [2]) [µM] | MIC80 [3] [µM] | MIC80 (Candida albicans [4]) [µM] | MIC80 (Aspergillus fumigatus [5]) [µM] | MIC80 (Aspergillus fumigatus [6]) [µM] | MIC80 (Candida albicans [7]) [µM] | MIC80 [8] [µM] | MIC80 (Trichosporon beigelii [9]) [µM] | MIC80 (Candida tropicalis [10]) [µM] | MIC80 (Clavispora lusitaniae [11]) [µM] | MIC80 (Pichia kudriavzevii [12]) [µM] | MIC80 (Clavispora lusitaniae [13]) [µM] | MIC80 (Nakaseomyces glabratus [14]) [µM] | MIC80 (Lichtheimia corymbifera [15]) [µM] | MIC80 (Candida parapsilosis [16]) [µM] | MIC80 (Lichtheimia corymbifera [17]) [µM] | MIC80 (Candida tropicalis [18]) [µM] | MIC80 (Nakaseomyces glabratus [19]) [µM] | MIC80 (Candida albicans [20]) [µM] | also measured
O=C1O/C(=C\CCO)C=C1c1ccc(Br)cc1 | 125 (≈ 36.9 µg/mL) | 125 (≈ 36.9 µg/mL) | 31.2 (≈ 9.22 µg/mL) | 62.5 (≈ 18.4 µg/mL) | 125 (≈ 36.9 µg/mL) | 250 (≈ 73.8 µg/mL) | 125 (≈ 36.9 µg/mL) | 31.2 (≈ 9.22 µg/mL) | 125 (≈ 36.9 µg/mL) | 250 (≈ 73.8 µg/mL) | 250 (≈ 73.8 µg/mL) | 250 (≈ 73.8 µg/mL) | 125 (≈ 36.9 µg/mL) | 250 (≈ 73.8 µg/mL) | 62.5 (≈ 18.4 µg/mL) | 125 (≈ 36.9 µg/mL) | 62.5 (≈ 18.4 µg/mL) | 125 (≈ 36.9 µg/mL) | 62.5 (≈ 18.4 µg/mL) | 125 (≈ 36.9 µg/mL) | IC50 (HeLa S3): Not Active; IC50 (CCRF-CEM): Not Active; MIC80 (Candida parapsilosis [21]): 125 µM (≈ 36.9 µg/mL); IC50 (HL-60): Not Active; MIC80 (Pichia kudriavzevii [22]): 250 µM (≈ 73.8 µg/mL); IC50 (L1210): Not Active; MIC80 (Candida albicans [23]): 250 µM (≈ 73.8 µg/mL); MIC80 (Pichia kudriavzevii [24]): 250 µM (≈ 73.8 µg/mL)
CC(=O)OC/C=C1/C=C(c2ccc(Br)cc2)C(=O)O1 | 31.2 (≈ 10.1 µg/mL) | 7.81 (≈ 2.52 µg/mL) | 7.81 (≈ 2.52 µg/mL) | 7.81 (≈ 2.52 µg/mL) | 15.6 (≈ 5.05 µg/mL) | 31.2 (≈ 10.1 µg/mL) | 31.2 (≈ 10.1 µg/mL) | 15.6 (≈ 5.05 µg/mL) | 31.2 (≈ 10.1 µg/mL) | 125 (≈ 40.4 µg/mL) | 125 (≈ 40.4 µg/mL) | 62.5 (≈ 20.2 µg/mL) | 62.5 (≈ 20.2 µg/mL) | 62.5 (≈ 20.2 µg/mL) | 31.2 (≈ 10.1 µg/mL) | 31.2 (≈ 10.1 µg/mL) | 31.2 (≈ 10.1 µg/mL) | 31.2 (≈ 10.1 µg/mL) | 31.2 (≈ 10.1 µg/mL) | 31.2 (≈ 10.1 µg/mL) | pIC50 (HeLa S3; Homo sapiens, HeLa S3, 48 h, read-out: IC50): 5.38; pIC50 (CCRF-CEM; Homo sapiens, CCRF-CEM, 72 h, read-out: IC50): 5.36; MIC80 (Candida parapsilosis [21]): 62.5 µM (≈ 20.2 µg/mL); IC50 (HL-60): Not Active; MIC80 (Pichia kudriavzevii [22]): 62.5 µM (≈ 20.2 µg/mL); IC50 (L1210): Not Active; MIC80 (Candida albicans [23]): 62.5 µM (≈ 20.2 µg/mL); MIC80 (Pichia kudriavzevii [24]): 62.5 µM (≈ 20.2 µg/mL)
O=C1O/C(=C\COC(=O)c2ccccc2)C=C1c1ccc(Br)cc1 | > 500 | > 500 | > 500 | > 500 | > 500 | > 500 | > 500 | > 500 | > 500 | > 500 | > 500 | > 500 | > 500 | > 500 | > 500 | > 500 | > 500 | > 500 | > 500 | > 500 | IC50 (HeLa S3): Not Active; IC50 (CCRF-CEM): Not Active; MIC80 (Candida parapsilosis [21]): > 500 µM; IC50 (HL-60): Not Active; MIC80 (Pichia kudriavzevii [22]): > 500 µM; IC50 (L1210): Not Active; MIC80 (Candida albicans [23]): > 500 µM; MIC80 (Pichia kudriavzevii [24]): > 500 µM
